Bioassay records (PubChem)
T cruzi inh = T. cruzi replication inhibition; 300,000 tested, 1.4% active; T. cruzi beta-gal in NIH3T3, luminescence, 90 h; AID 1885; inhibition, % (test concentration not listed);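 active = mean inhibition across valid replicates above about 55%, limit read from the data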;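 note: signal also drops with host cell toxicity which is not excluded here; higher percent means less beta-gal luminescence so fewer parasites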
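Incubation – ≥90 h infection period, 3 h prior cell attachment · System – NIH/3T3 fibroblasts plus reporter T. cruzi · Doses – compound pinned at 50 nL/well, DMSO · Read-out basis – percent inhibition of parasite-derived β-gal signal · Signal – luminescent β-galactosidase signal after 60 min lysis · Also added – 5000 T. cruzi trypomastigotes/well · Medium – Low-serum DMEM with 2% FBS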
PP5 primary = blocks human protein phosphatase 5 activity. P53041. purified PP5c, OMFP substrate fluorescence. inhibition, % at 6.7 µM. 320,000 tested, 0.18% active. AID 1987;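 active = inhibition above the campaign's mean inhibition across all tested compounds plus 3 SD, cut at about 9.5% in these data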
pCIP destab = p/CIP protein destabilization. 290,000 tested, 0.01% active. Q05BA5. F442A p/CIP-EGFP cells, EGFP fluorescence, 16 h. decrease of EGFP signal, % at 10 µM;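 active = EGFP signal decrease of at least 30% at 10 µM or well 3 SD below plate mean, unless failing retest; inactive = the rest, including hits failing retest or dose response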
JMJD2C inh = blocks human GASC-1 demethylase activity; inhibition, % at 2.35 µM; GST-JMJD2C(1-420) H3K9me3 demethylation, DELFIA europium; 330,000 tested, 0.069% active; Q9H3R0;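 active = more than half of a compound's replicate wells show inhibition beyond 50%, single wells judged on their own value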;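 note: signal counts dimethyl H3K9 product captured on neutravidin plate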
Target sequence (Q9H3R0 1-420 limits assumed): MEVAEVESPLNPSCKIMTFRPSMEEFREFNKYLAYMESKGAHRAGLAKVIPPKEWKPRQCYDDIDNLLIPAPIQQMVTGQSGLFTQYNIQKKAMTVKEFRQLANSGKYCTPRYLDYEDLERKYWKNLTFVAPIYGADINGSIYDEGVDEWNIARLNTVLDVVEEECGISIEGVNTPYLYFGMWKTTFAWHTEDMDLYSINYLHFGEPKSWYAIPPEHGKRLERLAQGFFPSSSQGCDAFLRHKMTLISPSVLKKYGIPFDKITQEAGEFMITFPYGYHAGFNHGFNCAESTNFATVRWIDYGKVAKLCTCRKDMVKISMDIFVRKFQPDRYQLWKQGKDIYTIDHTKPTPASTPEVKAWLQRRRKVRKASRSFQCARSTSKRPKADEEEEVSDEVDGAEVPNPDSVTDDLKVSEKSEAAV
CTSL1 counter = counter-screen for PFM18AAP inhibitors: inhibitors of F. hepatica cathepsin L1; inhibition, % at 5.96 µM; 300,000 tested, 0.49% active; recombinant F. hepatica cathepsin L1, Z-Leu-Arg-MCA fluorescence;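 active = inhibition above the mean of all tested compounds plus 3 SD, set per screening campaign, cut at about 17% in these data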
Cardio protect = protects H9c2 cardiomyocytes from peroxide injury | 360,000 tested, 0.63% active | H2O2 injury protection, ATPLite, 2 h | protection from H2O2 cell death, % at 20 µM | AID 588492;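 active = compounds giving at least 50% protection of heart cells from peroxide-induced death in the single-dose screen, raw or plate-pattern-corrected value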
Large screens that a line does not name were inactive. Hits are enriched below; roughly 2.4% of the tested compounds scored in any of these assays.

O=[N+]([O-])c1c(Nc2ccc(O)cc2)cc(Cl)c2nonc12	T cruzi inh 64.1
CCCS(=O)(=O)Nc1cccc(-c2nc3cccnc3s2)c1	none
COc1ccc(C(=O)NNC(=O)c2ccc3ccccc3n2)cc1	Cardio protect 52 (no result: T cruzi inh, pCIP destab, CTSL1 counter)
O=C(C1CCCN(S(=O)(=O)c2ccc(F)cc2)C1)N1CCCCCC1 (stereo not drawn)	none
O=c1[nH]c(N2CCN(c3ccccc3)CC2)nc2c1CCCC2	Cardio protect 55
Cc1ccc(NC(=O)C2CCCN(C(=O)c3ccc(Cl)cc3)C2)cc1S(=O)(=O)N1CCOCC1 (stereo not drawn)	T cruzi inh 62
Cc1ccccc1OCC(O)CN1CCN(CCN2C(=O)c3cccc4cccc(c34)C2=O)CC1 (stereo not drawn)	T cruzi inh 56
COC(=O)C(C(=O)OC)C1C=CCN(C(C)=O)C1 (stereo not drawn)	none (no result: T cruzi inh, PP5 primary, pCIP destab, JMJD2C inh, CTSL1 counter)
CN1CCN(CCCNC(=O)c2ccc(/C=C3/Sc4ccccc4N(Cc4cccc(Cl)c4)C3=O)cc2)CC1	T cruzi inh 57.7 (no result: PP5 primary, CTSL1 counter)
O=[N+]([O-])c1c(Nc2ccccn2)cc(Cl)c2nonc12	T cruzi inh 59.8
O=C(Cn1ncc(Cl)c(Cl)c1=O)N1CCN(Cc2ccccc2)CC1	T cruzi inh 67 (no result: PP5 primary, CTSL1 counter)
Cc1ccccc1CNC(=O)C(=O)NCCC1CCCCN1S(=O)(=O)c1ccccc1 (stereo not drawn)	none (no result: pCIP destab)
CCOC(=O)CC(=O)CSc1nnc2sc3ccccc3n12	CTSL1 counter 41.3 (no result: T cruzi inh)
CC[C@]12c3[nH]c4ccc(Cl)cc4c3CCN1C(=O)[C@@H](CC(=O)NCCCn1ccnc1)C[C@@H]2C(=O)N1CCN(C(=O)C2CC2)CC1	none (no result: T cruzi inh, PP5 primary, pCIP destab, JMJD2C inh, CTSL1 counter)
O=C(N/N=C/c1ccncc1)c1ccc(COc2cccc3cccnc23)cc1	Cardio protect 64
Clc1ccc(C2[C@H]3CN(Cc4cccnc4)[C@H](c4ccccc4)C34CC2(c2ccccc2)C4)cn1 (stereo partly drawn)	T cruzi inh 56.2 (no result: Cardio protect)
CCn1nc(C)cc1-c1nnc(SCC(=O)Nc2ccccc2)n1CCCOC	none
CN(C(=O)c1ccc(NC(=O)Cc2ccc(NC(=O)C3CCN(C(=O)c4ccccc4)CC3)cc2)cc1)C1CC1	JMJD2C inh 57.6 (no result: T cruzi inh, pCIP destab, CTSL1 counter)
COc1ccc(NC(=O)N2CCCC2C(=O)Nc2ccc(C)cc2C)cc1 (stereo not drawn)	none
O=C(COC(=O)CCc1nc2ccccc2c(=O)[nH]1)Nc1c(Cl)cccc1C(F)(F)F	Cardio protect 52 (no result: pCIP destab)
COC(=O)CNC(=O)C1CCN(S(=O)(=O)c2cnc[nH]2)CC1	none
O=C(COc1ccccc1C(=O)N/N=C\c1ccc(O)c(O)c1)N/N=C/c1ccc(O)c(O)c1	Cardio protect 53.7
Nn1c(SCC(=O)Nc2nccs2)nnc1-c1cccnc1	none (no result: T cruzi inh, pCIP destab, CTSL1 counter)
CCc1ccccc1NC(=O)CSc1nnc([C@H](CCSC)NC(=O)OC(C)(C)C)o1	CTSL1 counter 54.4
N#C/C(=C/c1ccc(N2CCCCCC2)o1)c1ccc(Cl)cc1	T cruzi inh 65.2
NC(=S)NN=C(Cc1ccccc1)Cc1ccccc1	T cruzi inh 60
N#C/C(=C\c1cn(-c2ccccc2)nc1-c1cccnc1)c1nnc2n1CCCCC2	Cardio protect 51
O=c1cc(CN2CCN(c3ccccc3)CC2)c2cc(O)c(-c3ccccc3)cc2o1	none
CCOc1ccc(Nc2ncnc3ccc([N+](=O)[O-])cc23)cc1	T cruzi inh 59
O=C(Nc1ccc(Br)cc1)C1C2C=CC3(O2)C1C(=O)N(CCN1CCCCC1)C3C(=O)NC1CCCCC1 (stereo not drawn)	none
O=c1[nH]c2ccccc2cc1CN(Cc1cccnc1)S(=O)(=O)c1ccc([N+](=O)[O-])cc1	T cruzi inh 55.6
OCCNc1nc2ccccc2nc1NCCO	none
COc1ccc(NC(=O)c2[nH]c(C)c(C(C)=O)c2C)cc1S(=O)(=O)Nc1ccc(Br)cc1	T cruzi inh 56.4
c1ccc(C2CCCN(Cc3nc(CC4CC4)no3)CC2)cc1 (stereo not drawn)	none
CC(=O)Nc1cccc(-c2ccnc3c2CC(C(=O)NCCc2ccccc2)O3)c1 (stereo not drawn)	none (no result: T cruzi inh, PP5 primary, pCIP destab, JMJD2C inh, CTSL1 counter)
Cc1ccc(N=c2oc3cc(O)ccc3cc2C(N)=O)cc1	T cruzi inh 60
Cc1c(N2C(=O)CSC2c2ccc(F)cc2)c(=O)n(-c2ccccc2)n1C (stereo not drawn)	none
CCCCCCN1C[C@H](n2cc(C3CC3)nn2)[C@@H](O)C[C@@H]1c1ccc(OC)cc1	none (no result: T cruzi inh, PP5 primary, pCIP destab, JMJD2C inh, CTSL1 counter)
COc1ccc(/C=C\C(=O)NCC(=O)N/N=C/c2ccc(O)cc2O)cc1	none
COc1ccc(C(=O)NC(=S)N(C)C2CCCCC2)cc1	none (no result: T cruzi inh, PP5 primary, CTSL1 counter)
CNC(=S)/N=C/NOCc1ccc(Cl)cc1Cl	T cruzi inh 74
CCC(=O)Nc1cccc(-c2cnc3ccccc3n2)c1	none
O=C1SCCC1NS(=O)(=O)c1ccc([N+](=O)[O-])cc1 (stereo not drawn)	CTSL1 counter 21.2
CCCCN(CCCC)S(=O)(=O)c1ccc(NC(=O)c2ccc([N+](=O)[O-])cc2Cl)cc1	T cruzi inh 79
COC(=O)c1ccc(C2Nc3cccc4cccc(c34)N2)cc1	T cruzi inh 67
CCCCCOc1ccc(Cn2ccnc2)cc1[N+](=O)[O-]	T cruzi inh 61.8
O=C(Cn1ncc(Cl)c(Cl)c1=O)N1CCc2ccccc21	T cruzi inh 82 (no result: PP5 primary, CTSL1 counter)
Nc1cc2[nH]c(=O)c3ccccc3c2cc1Br	Cardio protect 62.3 (no result: T cruzi inh, PP5 primary, pCIP destab, JMJD2C inh, CTSL1 counter)
O=C(N/N=C/c1ccc([N+](=O)[O-])cc1)c1ccc(COc2ccccc2-c2ccccc2)cc1	T cruzi inh 61
CCN1CCCc2cc(CN(CCN3CCOCC3)C(=O)Nc3ccc(C)c(C)c3)ccc21	none
COc1c(Br)cc(/C=N/n2c(-c3ccccc3)n[nH]c2=S)c(O)c1Br	Cardio protect 63.5
Cc1cnc(C(=O)N2CCCC(N3CCN(c4cccc(C(F)(F)F)c4)CC3)C2)cn1 (stereo not drawn)	none
Cc1cc(NC2CCCC2)n2nc(C)c(-c3ccccc3)c2n1	T cruzi inh 60.4
Cc1cc(Br)cc(C)c1OCCCCN(C)C	T cruzi inh 63.0
COCCOc1ccc(C(F)(F)F)cc1NC(=O)COC(=O)c1cc([N+](=O)[O-])ccc1N1CCOCC1	none
CN(C(=O)CSc1ncnc2scc(-c3ccccc3)c12)C1CCS(=O)(=O)C1 (stereo not drawn)	CTSL1 counter 17.4
c1ccc(-c2cc3c(N4CCN(c5ccccc5)CC4)ncnc3s2)cc1	none
CCN1CCS/C1=C/C=C/C1=[N+](CC)CCS1	T cruzi inh 58.5
CC1C(c2ccccc2)N(C)C(c2ccccc2)CC1(O)c1ccc(F)cc1 (stereo not drawn)	T cruzi inh 57.8
CCOC(=O)N1CCN(c2cc(N3CCOCC3)c(F)cc2[N+](=O)[O-])CC1	none
